Source: PubChem (several laboratories)
Shown are actives, neighbours in structure and some others; about 1.7% of the full set was active somewhere.
CSN inh: inhibitors of human CSN-mediated cullin deneddylation. Purified CSN, SCF-Nedd8-OG deneddylation, fluorescence polarization. inhibition, % at 12.5 µM. hit rate 0.38% among 360,000;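 active means pattern-corrected inhibition above about 35%, with an unprinted fluorescence ratio check between 0.5 and 1.5, limit read from the data, passing the limit was not always enough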
Target sequence (Q92905 whole entry, looked up, one chain of several): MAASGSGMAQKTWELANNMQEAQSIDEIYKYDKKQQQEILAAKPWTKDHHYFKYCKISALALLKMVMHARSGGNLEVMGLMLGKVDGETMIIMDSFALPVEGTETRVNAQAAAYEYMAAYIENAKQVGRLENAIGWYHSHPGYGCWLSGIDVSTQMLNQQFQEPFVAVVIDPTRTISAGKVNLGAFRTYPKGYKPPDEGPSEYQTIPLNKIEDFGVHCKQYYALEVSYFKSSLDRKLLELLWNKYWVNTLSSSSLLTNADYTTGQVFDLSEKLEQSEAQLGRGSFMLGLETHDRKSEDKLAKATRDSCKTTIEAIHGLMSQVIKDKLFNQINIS
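Material: purified human Csn5 enzyme expressed in HEK293T cells / Medium: Tris buffer pH 7.5, NaCl, DTT, Tween-20, trehalose, ovalbumin / Compound dosing: 12.5 µM single point / Schedule: 90 min incubation of compound, enzyme and substrate at room temperature / Signal: fluorescence polarization of the substrate / Control set: no-enzyme wells high, enzyme-with-substrate wells low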
TPT1 inhibitor: blocks Candida albicans tRNA 2'-phosphotransferase; recombinant caTPT1, FP RNA substrate dephosphorylation; inhibition, % at 5 µM; hit rate 0.81% among 300,000;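 active means inhibition above the mean of all tested compounds plus 3 SD, set per screening campaign, cut at about 24% in these data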
IDE cell inh: inhibits human insulin-degrading enzyme in HEK cells. FAbetaB cleavage, fluorescence polarization. inhibition, % at 5.59 µM. hit rate 0.41% among 320,000;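 active means percent inhibition above the average of all tested compounds plus 3 SD, set per screening campaign, cut at about 16% in these data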;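 further: IDE supplied by intact live HEK cells; FP after avidin binding of uncleaved biotin substrate so inhibition keeps polarization high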
IDE act: boosts human insulin-degrading enzyme activity in HEK cells. P14735. FAbeta-B cleavage, fluorescence polarization; 0% vehicle, 100% cell-free pure enzyme wells. activation, % at 5.96 µM. hit rate 0.073% among 340,000. AID 493087;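 active means activation above the mean of all tested compounds plus 3 SD, set per screening campaign, cut at about 17% in these data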
Rpn11 block: inhibitors of human proteasome Rpn11 | hit rate 0.59% among 360,000 | human 26S proteasome, Ub4-pepOG fluorescence polarization; 20S core pre-blocked with epoxomicin | inhibition, % at 20 µM;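 active means inhibition at 20 µM, scaled to each plate's controls, above about 33%, limit read from the data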
HNF4A DNA FP: change in binding of human HNF4 alpha to DNA; P41235; HNF4a-FITC DNA binding, fluorescence polarization, 1 h; activity change, % at 10 µM; hit rate 0.3% among 360,000; in the data active means activity change above about 30%, passing the limit was not always enough
TPT1 inh confirm: TPT1 (C. albicans) inhibition, confirmation; hit rate 74% among 2,400; shares compounds with TPT1 inhibitor; recombinant caTPT1, fluorescence polarization, RNase T1 coupled; inhibition, % at 5 µM;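 active means inhibition above the primary screen limit, the mean inhibition of all tested compounds plus 3 SD, cut at about 25% in these data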
RNase T1 counter: blocks Aspergillus oryzae RNase T1, a TPT1 counter-screen; shares compounds with TPT1 inhibitor; RNase T1 cleavage, fluorescence polarization, 1536-well; inhibition, % at 5 µM; hit rate 83% among 2,400; AID 2153;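 active means inhibition above the solvent-only control well mean plus 3 SD, limit set per screening run, cut at about 23% in these data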;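 further: inhibitors block cleavage so intact labeled substrate keeps polarization high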
Target sequence (P00651 whole entry, looked up): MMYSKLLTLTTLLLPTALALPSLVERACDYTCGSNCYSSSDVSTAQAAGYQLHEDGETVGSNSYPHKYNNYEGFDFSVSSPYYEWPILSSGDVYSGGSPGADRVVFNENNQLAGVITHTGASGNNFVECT
Each line names hits and unclear results; the compound was inactive in the other large screens (follow-up assays come after a bar, where shown).

COc1ccc(Cl)cc1Cn1c(C)c(C(=O)NCc2ccc3c(c2)OCCO3)sc1=O	none (no result: TPT1 inhibitor, IDE cell inh, IDE act)
Brc1ccc(OCc2ccccc2)c(CNCc2ccncc2)c1	none
COC(=O)c1cccc(NC(=O)CCN2C(=O)NC(C)(C)C2=O)c1	none (no result: TPT1 inhibitor, IDE cell inh, IDE act)
Cc1ccc(S(=O)(=O)N2CCOCC2)cc1C(=O)Nc1ccncc1	none (no result: TPT1 inhibitor)
CCOC(=O)c1sc(N)c(C#N)c1COC(=O)CNC(=O)c1cc(OC)c(OC)c(OC)c1	CSN inh 71, TPT1 inhibitor 79, HNF4A DNA FP 99 (not shown: Rpn11 block) | TPT1 inh confirm 92 | RNase T1 counter 103
COc1ccc(O)c(C(=O)c2cc(C#N)c(=O)n(-c3ccc(Cl)cc3)c2)c1	CSN inh 36, TPT1 inhibitor 48 (not shown: Rpn11 block) | TPT1 inh confirm 62 | RNase T1 counter 60
Fc1ccc(Br)cc1C1C=C(c2ccc(Br)s2)Nc2ncnn21 (stereo not given)	none
CCOc1ccc(NC(=O)c2ccc(NC(=O)CSc3nc4ccccc4c(=O)[nH]3)cc2)cc1	TPT1 inhibitor 53 | TPT1 inh confirm inactive | RNase T1 counter inactive
OCC[C@@H]1C[C@H](O)[C@@H](O)[C@]2(OCc3cc(Cl)ccc32)O1	none (no result: TPT1 inhibitor, IDE cell inh, IDE act)
COc1ccc(C2C(C#N)=C(N)N(c3sc4c(c3C#N)CCCC4)C3=C2C(=O)CC(C)(C)C3)cc1 (stereo not given)	TPT1 inhibitor 28 | TPT1 inh confirm inactive | RNase T1 counter inactive
COc1cc2sc3ccc(-c4ccc(N(C)C)nc4)cc3c(=O)c2cc1OC	none (no result: CSN inh, IDE act, Rpn11 block, HNF4A DNA FP)
CCCn1c(NC(=O)CCS(=O)(=O)c2ccc(C)cc2)nc2ccccc21	TPT1 inhibitor 46 | TPT1 inh confirm 58 | RNase T1 counter 68
CC(=O)Nc1ccc(SCC(=O)Nc2ccccc2N2CCOCC2)cc1	none (no result: TPT1 inhibitor)
COC(=O)CC/C(O)=C1\C(=O)CC(C)(C)CC1=NCc1nc2ccccc2[nH]1	TPT1 inhibitor 34 | TPT1 inh confirm inactive | RNase T1 counter inactive
CC1(C(=O)Nc2cccc(Oc3ccccc3)c2)CCN1C1Cc2ccccc2C1 (stereo not given)	none (no result: TPT1 inhibitor, IDE cell inh, IDE act)
N#Cc1c(Sc2ncc(C(F)(F)F)cc2Cl)nsc1C/C=N\OCc1c(F)cccc1Cl	TPT1 inhibitor 36 (not shown: Rpn11 block) | TPT1 inh confirm inactive | RNase T1 counter 33
Cc1ccc(S(=O)(=O)N2CC3C(=O)C[C@@H](c4ccccc4)N(S(=O)(=O)c4ccccc4Cl)C3CC2c2ccccc2)cc1 (stereo not given in full)	none (no result: TPT1 inhibitor, IDE cell inh, IDE act, Rpn11 block)
CC(c1ccccc1)C(OC(=O)c1cccc([N+](=O)[O-])c1C(=O)O)c1ccccc1 (stereo not given)	none (no result: TPT1 inhibitor, IDE cell inh)
COc1cccc(CN2C(=O)c3ccccc3S2(=O)=O)c1	none
COc1ccc(NC(=O)CSc2nc3nc(C)cc(C)c3c(=O)[nH]2)cc1	TPT1 inhibitor 25 | TPT1 inh confirm inactive | RNase T1 counter inactive
CCc1nnc(NS(=O)(=O)c2ccc(NS(=O)(=O)c3ccccc3[N+](=O)[O-])cc2)s1	none
COC(=O)c1c(NC(=O)CN2C(=O)NC3(CCC(C)CC3)C2=O)sc2c1CCC2 (stereo not given)	none (no result: TPT1 inhibitor)
Cc1ccc(NC(=O)CN2C(=O)N/C(=C/c3ccc(C)s3)C2=O)cc1	CSN inh 58, TPT1 inhibitor 71 (not shown: Rpn11 block) | TPT1 inh confirm 66 | RNase T1 counter 76
CCN(CC)C(=O)CSc1nnc(-c2ccco2)o1	none
O=C(Cc1ccccc1)Nc1ccc(N2CCCC2)cc1	TPT1 inhibitor 36 | TPT1 inh confirm inactive | RNase T1 counter 26
C=CCNC(=O)c1cc2c(=O)c3ccccc3oc2nc1C	TPT1 inhibitor 48 | TPT1 inh confirm inactive | RNase T1 counter inactive
CCN(CC)c1ccc(N=Cc2ccc(N(CC)CC)cc2O)cc1	TPT1 inhibitor 63 (not shown: Rpn11 block) | TPT1 inh confirm 120 | RNase T1 counter 121
COc1ccccc1N1C(=O)c2cccc3c(C(=O)O)ccc(c23)C1=O	none
CCc1ccc(S(=O)(=O)NCc2ccc(C(=O)NCCN(Cc3ccccc3)C(C)C)cc2)cc1	none (no result: TPT1 inhibitor, IDE cell inh, IDE act)
CC(=O)c1cc(NC(=O)c2cccc(C(F)(F)F)c2)c(=O)oc1/C=C/N(C)C	TPT1 inhibitor 117 (not shown: Rpn11 block) | TPT1 inh confirm 122 | RNase T1 counter 128
